Experimental data reported in ChEMBL document CHEMBL4390639, “Design, Synthesis, and Biological Evaluation of Novel Allosteric Protein Disulfide Isomerase Inhibitors” (J Med Chem, 2019).
Calls of active or inactive are those of the source. No cut-off for these calls is given here.

How the values were obtained:
[1] = test system: U-87 MG; assay: Down regulation of CD83 gene expression in human U87MG cells at 16 uM incubated for 4 hrs followed by bromouridine addition during last 30 mins of incubation by TRIzol-reagent based Bru-Seq analysis relative to control; assay type: functional, U-87MG ATCC
[2] = test system: U-87 MG; assay: Down regulation of AC007848.1 gene expression in human U87MG cells at 16 uM incubated for 4 hrs followed by bromouridine addition during last 30 mins of incubation by TRIzol-reagent based Bru-Seq analysis relative to control; assay type: functional, U-87MG ATCC
[3] = test system: U-87 MG; assay: Down regulation of CYP1B1 gene expression in human U87MG cells at 16 uM incubated for 4 hrs followed by bromouridine addition during last 30 mins of incubation by TRIzol-reagent based Bru-Seq analysis relative to control; assay type: functional, U-87MG ATCC
[4] = test system: U-87 MG; assay: Up regulation of BCO2 gene expression in human U87MG cells at 16 uM incubated for 4 hrs followed by bromouridine addition during last 30 mins of incubation by TRIzol-reagent based Bru-Seq analysis relative to control; assay type: functional, U-87MG ATCC
How it was run: (§1)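 U87MG cells exposed to compound or DMSO vehicle for 4 h, with 2 mM bromouridine added for the final 30 min. Total RNA isolated with TRIzol; Bru-labelled nascent RNA captured on anti-BrdU antibody-conjugated magnetic beads and sequenced. Transcript abundance expressed as RPKM relative to DMSO. Experiment performed once.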

[5] = test system: U-87 MG; assay: Up regulation of TRIM16L gene expression in human U87MG cells at 16 uM incubated for 4 hrs followed by bromouridine addition during last 30 mins of incubation by TRIzol-reagent based Bru-Seq analysis relative to control; assay type: functional, U-87MG ATCC
[6] = test system: U-87 MG; assay: Up regulation of HSPA1B gene expression in human U87MG cells at 16 uM incubated for 4 hrs followed by bromouridine addition during last 30 mins of incubation by TRIzol-reagent based Bru-Seq analysis relative to control; assay type: functional, U-87MG ATCC; how it was run: as §1
[7] = test system: U-87 MG; assay: Down regulation of BIRC3 gene expression in human U87MG cells at 16 uM incubated for 4 hrs followed by bromouridine addition during last 30 mins of incubation by TRIzol-reagent based Bru-Seq analysis relative to control; assay type: functional, U-87MG ATCC
[8] = test system: U-87 MG; assay: Down regulation of HIST1H4B gene expression in human U87MG cells at 16 uM incubated for 4 hrs followed by bromouridine addition during last 30 mins of incubation by TRIzol-reagent based Bru-Seq analysis relative to control; assay type: functional, U-87MG ATCC
[9] = test system: U-87 MG; assay: Down regulation of AC006206.2 gene expression in human U87MG cells at 16 uM incubated for 4 hrs followed by bromouridine addition during last 30 mins of incubation by TRIzol-reagent based Bru-Seq analysis relative to control; assay type: functional, U-87MG ATCC; how it was run: as §1
[10] = test system: U-87 MG; assay: Up regulation of PIR gene expression in human U87MG cells at 16 uM incubated for 4 hrs followed by bromouridine addition during last 30 mins of incubation by TRIzol-reagent based Bru-Seq analysis relative to control; assay type: functional, U-87MG ATCC; how it was run: as §1
[11] = test system: U-87 MG; assay: Up regulation of NMRAL2P gene expression in human U87MG cells at 16 uM incubated for 4 hrs followed by bromouridine addition during last 30 mins of incubation by TRIzol-reagent based Bru-Seq analysis relative to control; assay type: functional, U-87MG ATCC; how it was run: as §1
[12] = test system: U-87 MG; assay: Down regulation of LIF gene expression in human U87MG cells at 16 uM incubated for 4 hrs followed by bromouridine addition during last 30 mins of incubation by TRIzol-reagent based Bru-Seq analysis relative to control; assay type: functional, U-87MG ATCC
[13] = test system: U-87 MG; assay: Up regulation of SLC7A11 gene expression in human U87MG cells at 16 uM incubated for 4 hrs followed by bromouridine addition during last 30 mins of incubation by TRIzol-reagent based Bru-Seq analysis relative to control; assay type: functional, U-87MG ATCC
How it was run: (§2)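 U87MG cells treated 4 h with test compound (10 or 16 μM, as per line) or DMSO; 2 mM bromouridine added for final 30 min. Total RNA isolated with TRIzol, Bru-labelled nascent RNA captured with anti-BrdU antibody magnetic beads and sequenced; transcript abundance (RPKM) compared with DMSO control. Single experiment.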

[14] = test system: U-87 MG; assay: Inhibition of colony formation in human U87MG cells assessed as combination index at 1 to 30 uM measured after 24 hrs in presence of arsenic trioxide by crystal violet staining based assay; assay type: functional, U-87MG ATCC
[15] = molecular target: 72 kDa type IV collagenase (Homo sapiens) (UniProt P08253); assay: Inhibition of MMP2 activity in human U87MG cells at 10 uM […] by gelatin zymographic method; assay type: cell-based
Chain of 72 kDa type IV collagenase (Homo sapiens) (P08253 110-660 limits assumed): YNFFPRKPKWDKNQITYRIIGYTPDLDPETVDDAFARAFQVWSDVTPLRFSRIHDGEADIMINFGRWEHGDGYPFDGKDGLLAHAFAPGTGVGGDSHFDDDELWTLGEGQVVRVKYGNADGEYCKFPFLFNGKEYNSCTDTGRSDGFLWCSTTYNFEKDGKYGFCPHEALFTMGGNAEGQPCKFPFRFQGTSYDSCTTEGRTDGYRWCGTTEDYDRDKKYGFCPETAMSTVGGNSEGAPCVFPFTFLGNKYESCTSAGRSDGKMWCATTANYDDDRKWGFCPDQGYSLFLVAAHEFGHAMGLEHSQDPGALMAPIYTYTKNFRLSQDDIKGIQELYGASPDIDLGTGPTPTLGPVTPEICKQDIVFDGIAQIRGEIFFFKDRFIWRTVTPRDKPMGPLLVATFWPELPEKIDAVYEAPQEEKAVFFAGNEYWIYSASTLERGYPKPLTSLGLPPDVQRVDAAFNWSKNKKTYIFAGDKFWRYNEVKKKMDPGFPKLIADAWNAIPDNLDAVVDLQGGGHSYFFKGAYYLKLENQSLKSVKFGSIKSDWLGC

[16] = test system: Protein disulfide-isomerase (Homo sapiens), P07237 [H256A]; assay: Inhibition of recombinant human N-terminal His-tagged PDI H256A mutant expressed in Escherichia coli BL21 (DE3) pLysS at 100 uM measured after 1 hr by ANS dye based fluorescence spectra analysis
Chain of Protein disulfide-isomerase (Homo sapiens), P07237 [H256A] (P07237 whole entry H256A): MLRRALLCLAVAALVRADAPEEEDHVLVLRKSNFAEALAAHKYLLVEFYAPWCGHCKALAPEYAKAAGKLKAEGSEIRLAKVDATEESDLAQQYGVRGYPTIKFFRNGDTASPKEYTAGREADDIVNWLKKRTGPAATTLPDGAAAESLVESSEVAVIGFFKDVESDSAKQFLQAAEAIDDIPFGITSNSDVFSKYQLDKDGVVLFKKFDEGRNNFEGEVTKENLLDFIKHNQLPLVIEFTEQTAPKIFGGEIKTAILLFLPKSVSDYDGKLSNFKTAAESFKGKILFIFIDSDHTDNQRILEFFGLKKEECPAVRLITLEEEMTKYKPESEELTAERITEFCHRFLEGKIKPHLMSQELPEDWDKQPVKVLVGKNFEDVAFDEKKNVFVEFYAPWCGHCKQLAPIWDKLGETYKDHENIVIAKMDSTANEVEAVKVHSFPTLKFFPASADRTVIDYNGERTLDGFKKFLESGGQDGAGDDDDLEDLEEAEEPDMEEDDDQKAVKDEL

[17] = test system: U-87 MG; assay: Down regulation of HLA-DQB1 gene expression in human U87MG cells at 10 uM incubated for 4 hrs followed by bromouridine addition during last 30 mins of incubation by TRIzol-reagent based Bru-Seq analysis relative to control; assay type: functional, U-87MG ATCC
[18] = test system: U-87 MG; assay: Down regulation of AKAP5 gene expression in human U87MG cells at 10 uM incubated for 4 hrs followed by bromouridine addition during last 30 mins of incubation by TRIzol-reagent based Bru-Seq analysis relative to control; assay type: functional, U-87MG ATCC
[19] = test system: U-87 MG; assay: Down regulation of FPGT gene expression in human U87MG cells at 10 uM incubated for 4 hrs followed by bromouridine addition during last 30 mins of incubation by TRIzol-reagent based Bru-Seq analysis relative to control; assay type: functional, U-87MG ATCC
[20] = test system: U-87 MG; assay: Down regulation of ZNF404 gene expression in human U87MG cells at 10 uM incubated for 4 hrs followed by bromouridine addition during last 30 mins of incubation by TRIzol-reagent based Bru-Seq analysis relative to control; assay type: functional, U-87MG ATCC; how it was run: as §1
[21] = test system: U-87 MG; assay: Up regulation of NR4A1 gene expression in human U87MG cells at 10 uM incubated for 4 hrs followed by bromouridine addition during last 30 mins of incubation by TRIzol-reagent based Bru-Seq analysis relative to control; assay type: functional, U-87MG ATCC; how it was run: as §1
[22] = test system: U-87 MG; assay: Up regulation of DEDD2 gene expression in human U87MG cells at 10 uM incubated for 4 hrs followed by bromouridine addition during last 30 mins of incubation by TRIzol-reagent based Bru-Seq analysis relative to control; assay type: functional, U-87MG ATCC; how it was run: as §1
[23] = test system: U-87 MG; assay: Up regulation of TRIB3 gene expression in human U87MG cells at 10 uM incubated for 4 hrs followed by bromouridine addition during last 30 mins of incubation by TRIzol-reagent based Bru-Seq analysis relative to control; assay type: functional, U-87MG ATCC; how it was run: as §2
[24] = test system: U-87 MG; assay: Up regulation of HSPA4L gene expression in human U87MG cells at 10 uM incubated for 4 hrs followed by bromouridine addition during last 30 mins of incubation by TRIzol-reagent based Bru-Seq analysis relative to control; assay type: functional, U-87MG ATCC; how it was run: as §1
[25] = test system: U-87 MG; assay: Cytotoxicity against human U87MG cells assessed as inhibition of cell proliferation at <IC50 treated for 24 hrs, measured after 10 days by colony formation assay relative to control
[26] = test system: U-87 MG; assay: Down regulation of E2F1 gene expression in human U87MG cells at 10 uM incubated for 4 hrs followed by bromouridine addition during last 30 mins of incubation by TRIzol-reagent based Bru-Seq analysis; assay type: functional, cell-based; conditions: U-87MG ATCC

COC(=O)c1cccc(/C=C/C(=O)c2cccc(O)c2)c1
fold change (FC) [1]: 2.7 | fold change (FC) [2]: 2.9 | fold change (FC) [3]: 2.8 | fold change (FC) [4]: 1.9 | fold change (FC) [5]: 4.9 | fold change (FC) [6]: 10.2 | fold change (FC) [7]: 3.3 | fold change (FC) [8]: 2.7 | fold change (FC) [9]: 3.9 | fold change (FC) [10]: 4.3 | fold change (FC) [11]: 15 | log2FC [11]: 4.1 | fold change (FC) [12]: 2.7 | fold change (FC) [13]: 21.2

N#Cc1cccc(/C=C/C(=O)c2ccc(O)cc2)c1
CI [14]: <1

O=C(/C=C/c1ccc(-c2cccnc2)cc1)c1cccc(O)c1
inhibition [15]: Active

CCCCCN(CCCCC)S(=O)(=O)c1ccc(C(=O)/C=C/c2cccc(O)c2)cc1
inhibition [16]: Active

CCCCCN(CCCCC)S(=O)(=O)c1ccc(C(=O)/C=C/c2cccc(C#N)c2)cc1
fold change (FC) [17]: 2.9 | fold change (FC) [18]: 3.4 | fold change (FC) [19]: 2.3 | fold change (FC) [20]: 2.7 | fold change (FC) [21]: 18.9 | fold change (FC) [22]: 11 | fold change (FC) [23]: 34.1 | fold change (FC) [24]: 8.6 | inhibition (INH) [25]: >50% | Activity [26]: Active
